2 compounds from ChEMBL document CHEMBL3232764, “Influence of the adamantyl moiety on the activity of biphenylacrylohydroxamic acid-based HDAC inhibitors” (Eur J Med Chem, 2014) can be followed below.

One experiment concerns the target T1, Histone deacetylase 11 (Homo sapiens, UniProt Q96DB2).
T1 sequence (Q96DB2 whole entry): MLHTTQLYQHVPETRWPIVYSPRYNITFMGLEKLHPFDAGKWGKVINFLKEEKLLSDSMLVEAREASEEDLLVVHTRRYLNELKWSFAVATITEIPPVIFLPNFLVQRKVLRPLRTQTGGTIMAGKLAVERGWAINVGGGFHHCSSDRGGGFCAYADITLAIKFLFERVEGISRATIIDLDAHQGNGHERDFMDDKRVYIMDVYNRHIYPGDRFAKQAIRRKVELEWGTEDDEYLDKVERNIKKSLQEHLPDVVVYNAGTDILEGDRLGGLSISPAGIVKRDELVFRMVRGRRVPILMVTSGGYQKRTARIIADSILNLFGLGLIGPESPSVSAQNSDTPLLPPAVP
The experiment can be described thus: Inhibition of human HDAC11 using fluorogenic tetrapeptide RHKKAc as substrate.

The next experiment deals with Histone deacetylase 9 (Homo sapiens, UniProt Q9UKV0). Nature of the experiment: Inhibition of human HDAC9 using fluorogenic tetrapeptide RHKKAc as substrate.
A further experiment deals with IGROV-1. Nature of the experiment: Induction of apoptosis in human IGROV1 cells at IC80 after 72 hrs by TUNEL and flow cytometry analysis (reference value: 4%). It is filed as functional. (In general: Flow cytometry measures light scatter and fluorescence of single cells or particles in a stream.)
For a further experiment, the target named is Histone deacetylase 4 (Homo sapiens, UniProt P56524). The experiment can be described thus: Inhibition of human HDAC4 using fluorogenic tetrapeptide RHKKAc as substrate.
The target of experiment [1] is T2, Polyamine deacetylase HDAC10 (Homo sapiens, UniProt Q969S8).
T2 sequence (Q969S8 whole entry): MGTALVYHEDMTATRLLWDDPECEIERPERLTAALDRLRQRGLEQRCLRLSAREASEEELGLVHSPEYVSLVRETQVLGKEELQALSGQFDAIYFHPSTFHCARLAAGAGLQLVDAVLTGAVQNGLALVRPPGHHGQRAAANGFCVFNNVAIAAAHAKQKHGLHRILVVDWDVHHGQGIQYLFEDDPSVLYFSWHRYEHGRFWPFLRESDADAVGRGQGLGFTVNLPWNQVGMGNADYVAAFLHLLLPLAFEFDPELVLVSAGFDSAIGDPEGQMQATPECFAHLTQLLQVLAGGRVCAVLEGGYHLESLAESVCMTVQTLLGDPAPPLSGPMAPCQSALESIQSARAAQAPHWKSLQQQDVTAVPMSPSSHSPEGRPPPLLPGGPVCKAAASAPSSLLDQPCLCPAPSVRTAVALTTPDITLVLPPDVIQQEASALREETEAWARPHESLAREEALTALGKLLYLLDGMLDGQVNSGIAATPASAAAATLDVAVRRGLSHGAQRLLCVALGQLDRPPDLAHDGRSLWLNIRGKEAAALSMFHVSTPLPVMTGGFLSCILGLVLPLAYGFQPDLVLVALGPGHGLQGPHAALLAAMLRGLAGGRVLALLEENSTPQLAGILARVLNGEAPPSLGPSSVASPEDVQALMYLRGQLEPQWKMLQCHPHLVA
The experiment can be described thus: Inhibition of human HDAC10 using fluorogenic tetrapeptide RHKKAc as substrate.

The test system of a further experiment is HCT-116. The experiment can be described thus: Antiproliferative activity against human HCT116 cells assessed as growth inhibition after 72 hrs. Format: functional, cell-based. To be noted: HCT-116, 72 h. Put shortly:
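Log-phase cells seeded in duplicate in 6-well plates; drug added 24 h after seeding. Cells harvested 72 h after drug exposure and counted with a cell counter. IC50 = drug concentration giving 50% reduction in cell number versus untreated control.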

The target of the next experiment is Histone deacetylase 5 (Homo sapiens, UniProt Q9UQL6). Nature of the experiment: Inhibition of human HDAC5 using fluorogenic tetrapeptide RHKKAc as substrate.
In a further experiment the target is Histone deacetylase 3 (Homo sapiens, UniProt O15379).
In experiment [2] the target is T3, Protein deacetylase HDAC6 (Homo sapiens, UniProt Q9UBN7).
T3 sequence (Q9UBN7 whole entry): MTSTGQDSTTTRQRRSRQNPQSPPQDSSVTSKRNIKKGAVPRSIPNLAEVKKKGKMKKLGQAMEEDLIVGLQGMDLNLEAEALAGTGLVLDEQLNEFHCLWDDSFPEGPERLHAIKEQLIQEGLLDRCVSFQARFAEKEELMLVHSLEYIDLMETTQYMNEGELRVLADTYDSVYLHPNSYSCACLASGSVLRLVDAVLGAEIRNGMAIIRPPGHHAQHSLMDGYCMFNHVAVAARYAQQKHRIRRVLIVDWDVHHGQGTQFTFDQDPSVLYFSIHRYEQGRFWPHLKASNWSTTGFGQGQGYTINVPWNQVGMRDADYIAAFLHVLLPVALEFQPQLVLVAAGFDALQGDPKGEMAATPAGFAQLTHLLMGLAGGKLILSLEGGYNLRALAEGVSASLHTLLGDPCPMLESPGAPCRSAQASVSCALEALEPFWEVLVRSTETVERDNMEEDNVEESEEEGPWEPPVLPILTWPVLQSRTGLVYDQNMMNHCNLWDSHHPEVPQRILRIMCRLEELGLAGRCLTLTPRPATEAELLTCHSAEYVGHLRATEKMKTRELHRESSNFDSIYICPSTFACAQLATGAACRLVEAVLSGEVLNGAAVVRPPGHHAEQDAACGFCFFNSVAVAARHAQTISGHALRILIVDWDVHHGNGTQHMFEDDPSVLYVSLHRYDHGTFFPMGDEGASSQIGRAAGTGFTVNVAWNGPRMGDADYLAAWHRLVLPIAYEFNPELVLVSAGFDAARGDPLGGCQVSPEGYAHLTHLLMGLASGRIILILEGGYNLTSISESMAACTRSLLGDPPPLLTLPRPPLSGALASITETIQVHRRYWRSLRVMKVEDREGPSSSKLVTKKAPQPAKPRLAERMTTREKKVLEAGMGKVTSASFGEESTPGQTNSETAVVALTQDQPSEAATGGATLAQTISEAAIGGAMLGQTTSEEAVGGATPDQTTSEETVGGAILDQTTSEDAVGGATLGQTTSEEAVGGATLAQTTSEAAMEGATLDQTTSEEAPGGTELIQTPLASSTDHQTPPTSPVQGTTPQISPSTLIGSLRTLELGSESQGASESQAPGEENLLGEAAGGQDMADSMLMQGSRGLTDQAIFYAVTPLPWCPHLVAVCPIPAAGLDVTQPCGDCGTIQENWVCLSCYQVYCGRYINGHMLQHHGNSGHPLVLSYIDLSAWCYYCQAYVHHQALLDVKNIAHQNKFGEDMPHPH
Nature of the experiment: Inhibition of human HDAC6 using fluorogenic tetrapeptide RHKKAc as substrate.

The IC50 is the point on the concentration scale where inhibition reaches its midpoint.

SMILES strings stand for the structures. A value given as a limit tells only on which side of the number the result lay.

Sequence of Histone deacetylase 4 (P56524 whole entry): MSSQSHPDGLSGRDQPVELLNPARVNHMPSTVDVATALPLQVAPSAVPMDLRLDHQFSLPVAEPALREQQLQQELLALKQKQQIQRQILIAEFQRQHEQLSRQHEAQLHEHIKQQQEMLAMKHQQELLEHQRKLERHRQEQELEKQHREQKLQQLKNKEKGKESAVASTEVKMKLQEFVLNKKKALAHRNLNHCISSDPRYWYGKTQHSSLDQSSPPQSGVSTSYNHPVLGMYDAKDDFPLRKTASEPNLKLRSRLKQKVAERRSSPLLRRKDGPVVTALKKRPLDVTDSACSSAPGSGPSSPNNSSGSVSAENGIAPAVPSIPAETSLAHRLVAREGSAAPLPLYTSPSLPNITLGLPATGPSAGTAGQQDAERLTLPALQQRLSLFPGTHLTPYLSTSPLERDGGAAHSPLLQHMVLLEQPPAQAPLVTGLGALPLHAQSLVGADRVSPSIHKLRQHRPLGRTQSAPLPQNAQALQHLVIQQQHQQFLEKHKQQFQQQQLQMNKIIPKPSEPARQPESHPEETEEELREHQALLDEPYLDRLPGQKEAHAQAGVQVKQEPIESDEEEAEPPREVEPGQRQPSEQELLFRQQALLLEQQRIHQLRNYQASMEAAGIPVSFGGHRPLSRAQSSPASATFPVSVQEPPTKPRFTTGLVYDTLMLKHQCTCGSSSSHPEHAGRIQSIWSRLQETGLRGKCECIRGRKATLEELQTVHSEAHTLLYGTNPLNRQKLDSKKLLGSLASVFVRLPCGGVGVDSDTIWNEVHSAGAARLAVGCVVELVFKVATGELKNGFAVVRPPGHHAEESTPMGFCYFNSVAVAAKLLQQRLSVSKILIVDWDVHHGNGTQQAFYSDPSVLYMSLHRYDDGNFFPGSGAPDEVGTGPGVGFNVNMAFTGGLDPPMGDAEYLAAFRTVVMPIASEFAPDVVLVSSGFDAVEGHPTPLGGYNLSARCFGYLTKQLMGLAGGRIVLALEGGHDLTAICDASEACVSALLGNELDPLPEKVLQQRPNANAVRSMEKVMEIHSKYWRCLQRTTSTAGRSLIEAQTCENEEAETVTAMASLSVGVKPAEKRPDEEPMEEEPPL
Sequence of Histone deacetylase 5 (Q9UQL6 whole entry): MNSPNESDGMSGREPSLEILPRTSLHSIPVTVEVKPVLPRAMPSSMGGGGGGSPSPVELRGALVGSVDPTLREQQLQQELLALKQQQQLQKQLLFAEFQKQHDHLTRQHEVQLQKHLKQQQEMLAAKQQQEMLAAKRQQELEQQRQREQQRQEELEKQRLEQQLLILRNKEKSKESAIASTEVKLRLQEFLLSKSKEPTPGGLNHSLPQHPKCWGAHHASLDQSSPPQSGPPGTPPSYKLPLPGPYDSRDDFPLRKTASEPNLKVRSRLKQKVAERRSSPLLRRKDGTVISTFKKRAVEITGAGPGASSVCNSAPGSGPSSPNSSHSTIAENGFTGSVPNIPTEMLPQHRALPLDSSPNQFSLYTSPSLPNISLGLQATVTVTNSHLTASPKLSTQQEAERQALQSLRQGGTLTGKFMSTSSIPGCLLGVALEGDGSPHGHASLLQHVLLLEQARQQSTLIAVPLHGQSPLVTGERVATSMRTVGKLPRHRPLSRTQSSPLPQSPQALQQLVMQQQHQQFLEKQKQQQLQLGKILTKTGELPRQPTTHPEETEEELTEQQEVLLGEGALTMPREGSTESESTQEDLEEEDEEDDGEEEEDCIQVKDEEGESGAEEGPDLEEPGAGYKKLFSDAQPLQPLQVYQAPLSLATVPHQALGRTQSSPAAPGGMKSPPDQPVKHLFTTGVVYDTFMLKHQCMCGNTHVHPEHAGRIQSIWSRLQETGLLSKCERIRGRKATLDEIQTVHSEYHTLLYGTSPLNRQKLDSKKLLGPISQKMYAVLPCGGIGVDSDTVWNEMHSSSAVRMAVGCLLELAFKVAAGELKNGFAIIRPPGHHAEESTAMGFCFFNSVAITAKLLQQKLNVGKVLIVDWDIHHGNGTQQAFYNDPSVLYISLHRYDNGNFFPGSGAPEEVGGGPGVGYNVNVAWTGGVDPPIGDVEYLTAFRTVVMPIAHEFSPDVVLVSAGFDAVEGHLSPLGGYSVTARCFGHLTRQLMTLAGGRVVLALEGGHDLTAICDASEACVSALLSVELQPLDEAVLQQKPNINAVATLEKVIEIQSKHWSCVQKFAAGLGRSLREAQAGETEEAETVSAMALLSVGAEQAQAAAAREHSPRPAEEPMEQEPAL
Sequence of Histone deacetylase 3 (O15379 whole entry): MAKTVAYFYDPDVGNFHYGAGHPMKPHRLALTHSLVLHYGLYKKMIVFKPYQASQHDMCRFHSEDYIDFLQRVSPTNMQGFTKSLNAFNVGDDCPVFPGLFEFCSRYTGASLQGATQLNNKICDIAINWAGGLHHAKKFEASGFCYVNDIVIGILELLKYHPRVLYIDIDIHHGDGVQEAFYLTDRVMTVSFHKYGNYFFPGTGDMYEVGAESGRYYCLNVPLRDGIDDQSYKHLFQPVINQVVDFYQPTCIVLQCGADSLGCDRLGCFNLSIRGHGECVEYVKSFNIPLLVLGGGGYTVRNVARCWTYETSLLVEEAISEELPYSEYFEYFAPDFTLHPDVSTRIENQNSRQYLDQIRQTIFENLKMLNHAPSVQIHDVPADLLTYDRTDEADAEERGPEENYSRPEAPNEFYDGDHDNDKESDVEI
Sequence of Histone deacetylase 9 (Q9UKV0 whole entry): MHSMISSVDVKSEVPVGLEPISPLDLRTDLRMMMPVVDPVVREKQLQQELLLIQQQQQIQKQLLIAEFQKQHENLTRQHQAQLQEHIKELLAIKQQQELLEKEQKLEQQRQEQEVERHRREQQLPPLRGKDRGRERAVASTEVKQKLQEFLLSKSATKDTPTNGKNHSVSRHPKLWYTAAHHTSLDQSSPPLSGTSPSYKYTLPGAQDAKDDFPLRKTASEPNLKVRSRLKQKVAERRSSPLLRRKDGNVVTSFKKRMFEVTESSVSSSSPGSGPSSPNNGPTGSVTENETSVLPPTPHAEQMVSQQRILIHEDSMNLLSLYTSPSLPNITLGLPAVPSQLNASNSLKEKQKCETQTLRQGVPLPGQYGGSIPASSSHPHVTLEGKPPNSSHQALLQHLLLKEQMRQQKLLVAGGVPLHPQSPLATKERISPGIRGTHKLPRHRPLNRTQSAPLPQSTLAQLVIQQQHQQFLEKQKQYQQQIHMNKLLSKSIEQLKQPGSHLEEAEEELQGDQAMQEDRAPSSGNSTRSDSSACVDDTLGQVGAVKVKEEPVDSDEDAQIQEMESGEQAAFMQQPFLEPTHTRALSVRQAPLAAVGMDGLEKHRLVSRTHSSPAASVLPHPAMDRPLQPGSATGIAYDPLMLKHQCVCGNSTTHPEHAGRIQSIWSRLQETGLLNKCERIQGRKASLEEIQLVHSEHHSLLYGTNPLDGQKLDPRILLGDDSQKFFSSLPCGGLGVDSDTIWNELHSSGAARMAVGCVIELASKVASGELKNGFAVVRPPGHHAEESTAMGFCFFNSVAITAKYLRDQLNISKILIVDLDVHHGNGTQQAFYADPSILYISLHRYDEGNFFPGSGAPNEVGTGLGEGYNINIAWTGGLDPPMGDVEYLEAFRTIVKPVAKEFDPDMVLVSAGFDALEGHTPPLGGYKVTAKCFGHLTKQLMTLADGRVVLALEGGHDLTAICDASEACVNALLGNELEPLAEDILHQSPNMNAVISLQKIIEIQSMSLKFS

`COc1ccc(-c2ccc(/C=C/C=C/C(=O)NO)cc2)cc1`: the IC50 on Histone deacetylase 11 was above 100 µM; at Histone deacetylase 9 it was above 100 µM; on Histone deacetylase 4, above 100 µM; in experiment [1] it was above 100 µM; with HCT-116 it was 2.4 µM; against Histone deacetylase 5 it was above 100 µM. In addition, the values for the IC50 (against Histone deacetylase 3; in experiment [2]) were above 100 µM and 3.26 µM, respectively. Also, the Activity with IGROV-1 is 91%.
Regarding `COc1ccc(-c2ccc(/C=C/C=C/C(=O)NO)cc2)cc1C12CC3CC(CC(C3)C1)C2`, the IC50 on Histone deacetylase 11 was 38.1 µM; against Histone deacetylase 9, above 100 µM; at Histone deacetylase 4, above 100 µM; in experiment [1], above 100 µM; in the experiment on HCT-116, 1.8 µM; against Histone deacetylase 5, above 100 µM. Further, the IC50 at Histone deacetylase 3 is above 100 µM; in [2], 16.7 µM. Besides, in the experiment with IGROV-1, the Activity amounted to 52%.
